Holding throughout (assay type): functional, cell-based
The subject of one assay is NCI-H292. The assay is described as follows: Cytotoxicity against human NCI-H292 cells assessed as growth inhibition after 72 hrs by MTT assay. The following applies: NCI-H292, 72 h. In a few lines:
(§1)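 Media: PC-3 in DMEM with 10% FBS, 2 mM L-glutamine and penicillin/streptomycin; SF-295, MDA-MB-231 and H292 in RPMI-1640 with 10% FBS, 2 mM L-glutamine, 1 mM pyruvate and penicillin/streptomycin. Cells were seeded at 3,000 per well 16 h before adding compound or DMSO vehicle, then kept 72 h at 5% CO2. Viability was measured by MTT, normalised to vehicle-treated cells as 100%.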
Background: Tetrazolium dyes change colour on reduction, which living cells bring about.

Assay [1] is described as follows: Cytotoxicity against human PC3 cells assessed as growth inhibition after 72 hrs by MTT assay. The following applies: PC-3, 72 h. In short, it runs like this:
as §1

The next assay deals with SF-295. As to the kind of experiment: Cytotoxicity against human SF295 cells assessed as growth inhibition after 72 hrs by MTT assay. Particulars: SF-295, 72 h. In short, it runs like this: as §1
In another assay the test system is MDA-MB-231. The assay is described as follows: Cytotoxicity against human MDA-MB-231 cells assessed as growth inhibition after 72 hrs by MTT assay. The following applies: MDA-MB-231, 72 h. In short, it runs like this: as §1
A further assay deals with B16. The assay is described as follows: Cytotoxicity against mouse B16 cells assessed as growth inhibition after 72 hrs by MTS assay. Particulars: B16, 72 h. In a few lines: (§2)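 Seeding per well: A549 500 cells (DMEM), HCT-116 5000 (McCoy's 5A), MCF-7 5000 (EMEM), B16 2000 (DMEM). All media had 10% FBS; cells kept at 37 °C, 5% CO2. Cells settled 6 h, then received compounds pre-diluted 250-fold from DMSO into medium, and were exposed 72 h. Wells were washed with phenol-red-free medium, given MTS for 40 min, and read at 490 nm absorbance.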

In a further assay the test system is A549. The assay is described as follows: Cytotoxicity against human A549 cells assessed as growth inhibition after 72 hrs by MTS assay. Particulars: A549, 72 h. In a few lines: as §2
The test system of the next assay is MCF7. The assay is described as follows: Cytotoxicity against human MCF7 cells assessed as growth inhibition after 72 hrs by MTS assay. The following applies: MCF7, 72 h. In a few lines: as §2
Assay [2] can be described thus: Cytotoxicity against human HCT116 cells assessed as growth inhibition after 72 hrs by MTS assay. Particulars: HCT-116, 72 h. In a few lines:
as §2

Where a SMILES comes first, the peptide text is derived from it. Bridges are numbered along the chain shown (N, C = ends). [ ]: non-standard residue; d: D form. The star is where a group is joined. NMe2Val = CC(C)[C@@H](C(=O)*)N(C)C; NMeI = CC[C@H](C)[C@H](NC)C(=O)O; NMeT = CN[C@H](C(=O)O)[C@@H](C)O; NMeL = CN[C@@H](CC(C)C)C(=O)O; Hiv = CC(C)[C@H](O)C(=O)O; NMeS = CN[C@@H](CO)C(=O)O; NMeA = CN[C@@H](C)C(=O)O; dNMeA = CN[C@H](C)C(=O)O

With `CC[C@H](C)[C@H]1C(=O)N[C@@H](C)C(=O)N(C)[C@@H](CC(C)C)C(=O)N[C@@H](Cc2ccc(OC)cc2)C(=O)N(C)[C@@H](C)C(=O)O[C@H](C)[C@H](N(C)C(=O)[C@H](CC(C)C)N(C)C(=O)[C@H](COC)N(C)C(=O)[C@@H](OC(=O)[C@H](C(C)C)N(C)C)C(C)C)C(=O)N(C)[C@@H](COC)C(=O)N1C` (NMe2Val-[Hiv][NMeS](Me)[NMeL][NMeT][NMeS](Me)[NMeI]A[NMeL]Y(Me)[NMeA]; ester 4-C), the IC50 (usually the concentration needed to halve the response being measured) in the assay on NCI-H292 was found to be 124 nM; in assay [1] it was 80 nM; in the assay on SF-295, 219 nM; in the assay with MDA-MB-231, 66 nM.

Turning to `CC[C@H](C)[C@H]1C(=O)N[C@@H](C)C(=O)N(C)[C@@H](CC(C)C)C(=O)N[C@@H](Cc2ccc(OC)cc2)C(=O)N(C)[C@H](C)C(=O)O[C@H](C)[C@H](N(C)C(=O)[C@H](CC(C)C)N(C)C(=O)[C@H](COC)N(C)C(=O)[C@@H](OC(=O)[C@H](C(C)C)N(C)C)C(C)C)C(=O)N(C)[C@@H](COC)C(=O)N1C` (NMe2Val-[Hiv][NMeS](Me)[NMeL][NMeT][NMeS](Me)[NMeI]A[NMeL]Y(Me)[dNMeA]; ester 4-C), the IC50 in the assay with B16 is 54.4 nM; with NCI-H292, 610 nM; in the assay on A549, 19 nM; in assay [1], 424 nM; in the assay with MCF7 it was 48.6 nM; in the assay with SF-295, 816 nM. In addition, the IC50 in assay [2] is 44.6 nM; in the assay with MDA-MB-231, 545 nM.

The values above are taken from ChEMBL document CHEMBL3351406, “Synthesis and biological evaluation of the [d-MeAla(11)]-epimer of coibamide A” (Bioorg Med Chem Lett, 2015).
